Data as given in ChEMBL document CHEMBL4196176, “Structure-Based Design of MptpB Inhibitors That Reduce Multidrug-Resistant Mycobacterium tuberculosis Survival and Infection Burden in Vivo” (J Med Chem, 2018).
pIC50: −log10 of the molar value. Calls of active or inactive are those of the source. The rule behind the calls is not given here.

Key:
[1] = biological target: T1, Phosphotyrosine protein phosphatase (Mycobacterium tuberculosis, UniProt A0A045ISB3); assay: Inhibition of Mycobacterium tuberculosis H37Rv His-tagged ptpB expressed in Escherichia coli BL21(DE3) using pNPP as substrate preincubated for 15 mins followed by substrate addition and measured after 15 mins
T1 sequence (A0A045ISB3 whole entry): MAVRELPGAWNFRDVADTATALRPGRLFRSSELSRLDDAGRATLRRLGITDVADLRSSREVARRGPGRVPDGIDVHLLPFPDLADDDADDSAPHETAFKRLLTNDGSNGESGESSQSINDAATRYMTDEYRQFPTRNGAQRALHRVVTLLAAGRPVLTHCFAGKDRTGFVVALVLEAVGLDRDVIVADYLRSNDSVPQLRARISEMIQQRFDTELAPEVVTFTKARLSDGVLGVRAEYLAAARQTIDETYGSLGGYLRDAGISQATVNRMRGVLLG

[2] = tested on: Cavia porcellus; assay: Half life in Dunkin Hartley guinea pig at 1.25 mg/kg, ip; type: ADME, organism-based; conditions: in vivo
[3] = Inhibition of Mycobacterium tuberculosis H37Rv His-tagged ptpA expressed in Escherichia coli BL21(DE3) using pNPP as substrate preincubated for 15 mins followed by substrate addition and measured after 15 mins
Procedure, shortened: (§1)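 His-tagged MptpA/MptpB expressed in E. coli BL21(DE3); VHR and hPTP1B purified as GST fusions with the tag cleaved. 0.5 μg protein in Tris/BisTris/acetate buffer (pH 7 MptpB, 6.5 MptpA, 6 hPTP1B, 5 VHR) with compound at 0–250 μM, 15 min at room temperature. pNPP added to 0.35 mM for 15 min, quenched with NaOH, read at 405 nm against a pNP curve. No-enzyme blanks.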

[4] = tested on: Cavia porcellus; assay: Cmax in Dunkin Hartley guinea pig at 1.25 mg/kg, ip after 0.5 hrs post dose; type: ADME, organism-based; parameters: dose 1.25 mg/kg, route intraperitoneal; conditions: in vivo
[5] = tested on: Cavia porcellus; assay: Cmax in Dunkin Hartley guinea pig at 3.5 mg/kg, po after 0.25 hrs post dose; type: ADME, organism-based; parameters: dose 3.5 mg/kg, route oral; conditions: in vivo, BLD = below limit of detection
[6] = tested on: Cavia porcellus; assay: AUCinfinity in Dunkin Hartley guinea pig at 1.25 mg/kg, ip; type: ADME, organism-based; parameters: dose 1.25 mg/kg, time infinity, route intraperitoneal; conditions: in vivo
[7] = biological target: Dual specificity protein phosphatase 3 (Homo sapiens, UniProt P51452); assay: Inhibition of human VHR using pNPP as substrate preincubated for 15 mins followed by substrate addition and measured after 15 mins; procedure, shortened: as §1
[8] = tested on: Cavia porcellus; assay: AUCinfinity in Dunkin Hartley guinea pig at 3.5 mg/kg, po; type: ADME, organism-based; parameters: dose 3.5 mg/kg, route oral, time infinity; conditions: in vivo, BLD = below limit of detection
[9] = tested on: Cavia porcellus; assay: Oral bioavailability in Dunkin Hartley guinea pig at 3.5 mg/kg; type: ADME, organism-based; conditions: in vivo
[10] = biological target: T2, Tyrosine-protein phosphatase non-receptor type 1 (Homo sapiens, UniProt P18031); assay: Inhibition of human PTP1B using pNPP as substrate preincubated for 15 mins followed by substrate addition and measured after 15 mins
T2 sequence (P18031 whole entry): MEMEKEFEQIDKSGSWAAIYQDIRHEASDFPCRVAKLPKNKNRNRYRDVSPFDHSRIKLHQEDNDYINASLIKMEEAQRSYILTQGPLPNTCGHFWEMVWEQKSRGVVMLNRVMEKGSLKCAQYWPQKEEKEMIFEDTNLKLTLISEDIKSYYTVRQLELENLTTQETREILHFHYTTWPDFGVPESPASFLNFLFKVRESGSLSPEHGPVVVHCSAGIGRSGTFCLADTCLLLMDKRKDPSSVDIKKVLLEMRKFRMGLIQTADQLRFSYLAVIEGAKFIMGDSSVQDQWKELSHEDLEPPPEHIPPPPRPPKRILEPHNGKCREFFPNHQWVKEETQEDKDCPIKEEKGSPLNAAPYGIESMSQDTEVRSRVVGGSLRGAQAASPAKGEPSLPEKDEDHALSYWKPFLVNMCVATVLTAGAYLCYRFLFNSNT

[11] = tested on: Cavia porcellus; assay: Half life in Dunkin Hartley guinea pig at 3.5 mg/kg, po; type: ADME, organism-based; conditions: in vivo, BLD = below limit of detection
[12] = tested on: J774.A1; assay: Cytotoxicity against mouse J774A.1 cells assessed as reduction in cell viability at >100 uM after 24 hrs by MTT assay; type: cell-based; conditions: j774.a1, 24 h
Procedure, shortened: (§2)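 MTT viability assay in J774A.1 cells seeded at 6 × 10^3/well and adhered overnight. Inhibitor in DMSO or DMSO only added for 24 h. MTT (5 mg/mL in PBS) added for 4 h, formazan dissolved in DMSO with Sorensen's glycine buffer, absorbance read at 570 nm.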

[13] = tested on: J774.A1; assay: Cytotoxicity against mouse J774A.1 cells assessed as reduction in cell viability at 50 to 150 uM after 24 hrs by MTT assay; type: cell-based; conditions: j774.a1, 24 h; procedure, shortened: as §2
[14] = biological target: T3, Phosphotyrosine protein phosphatase (Mycobacterium tuberculosis) (UniProt A0A045ISB3); assay: Inhibition of Mycobacterium tuberculosis H37Rv ATCC 35837 ptpB infected in human THP1 cells assessed as reduction in intracellular bacterial burden at 10 to 80 uM after 72 hrs post infection relative to DMSO-treated control; type: cell-based
T3 sequence (whole entry): T1 sequence (A0A045ISB3 whole entry)
Procedure, shortened: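 PMA-differentiated THP1 cells (1 × 10^6/well, RPMI with 10% FBS and 4 mM L-glutamine) received inhibitor in DMSO, then thawed M. tuberculosis at MOI 1:1. Washed after 3 h; medium and inhibitor renewed at 24 h. At 72 h, lysed in 0.05% SDS; 10-fold dilutions plated in duplicate on 7H10, CFU counted after 3 weeks at 37 °C; triplicate experiments.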

[15] = tested on: Cavia porcellus; assay: Cmax in Dunkin Hartley guinea pig at 5 mg/kg, po after 0.25 hrs post dose; type: ADME, organism-based; parameters: dose 5 mg/kg, route oral; conditions: in vivo, BLD = below limit of detection
[16] = tested on: Cavia porcellus; assay: Half life in Dunkin Hartley guinea pig at 5 mg/kg, po; type: ADME, organism-based; conditions: in vivo, BLD = below limit of detection
[17] = tested on: Cavia porcellus; assay: Cmax in Dunkin Hartley guinea pig at 2.5 mg/kg, ip after 0.5 hrs post dose; type: ADME, organism-based; parameters: dose 2.5 mg/kg, route intraperitoneal; conditions: in vivo
[18] = tested on: Cavia porcellus; assay: Oral bioavailability in Dunkin Hartley guinea pig at 5 mg/kg; type: ADME, organism-based; conditions: in vivo
[19] = tested on: Cavia porcellus; assay: AUCinfinity in Dunkin Hartley guinea pig at 2.5 mg/kg, ip; type: ADME, organism-based; parameters: dose 2.5 mg/kg, time infinity, route intraperitoneal; conditions: in vivo
[20] = tested on: Cavia porcellus; assay: AUCinfinity in Dunkin Hartley guinea pig at 5 mg/kg, po; type: ADME, organism-based; parameters: dose 5 mg/kg, time infinity, route oral; conditions: in vivo, BLD = below limit of detection
[21] = tested on: Cavia porcellus; assay: Half life in Dunkin Hartley guinea pig at 2.5 mg/kg, ip; type: ADME, organism-based; conditions: in vivo

Chain of Dual specificity protein phosphatase 3 (P51452 whole entry): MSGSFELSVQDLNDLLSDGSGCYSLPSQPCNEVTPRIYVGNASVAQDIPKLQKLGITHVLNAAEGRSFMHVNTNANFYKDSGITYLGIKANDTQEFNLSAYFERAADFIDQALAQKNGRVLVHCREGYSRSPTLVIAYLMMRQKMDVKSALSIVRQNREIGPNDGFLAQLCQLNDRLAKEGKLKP

SMILES | pIC50 [1] | pIC50 [3] | pIC50 [7] | pIC50 [10] | Activity [13] | other results
O=C(O)c1cc(-c2ccccc2)on1 | < 3.30 |  |  |  |  | 
O=C(O)c1noc(-c2ccccc2)c1-c1cccc(-c2cc(Cl)cc(Cl)c2)c1 |  | 5.19 | 4.91 | 4.32 |  | t1/2 [2]: 1.3 h; Cmax [4]: 746 ng/mL; Cmax [5]: Bld; AUC [6]: 1742 ng·h/mL; AUC [8]: Bld; F [9]: < 13%; t1/2 [11]: Bld
O=C(O)c1noc(-c2ccccc2)c1-c1cccc(-c2ccc(O)c(Cl)c2)c1 | 6.05 | 4.63 | 4.73 | 3.67 | Non-Toxic | Activity [12]: > 23%
O=C(O)c1noc(-c2ccccc2)c1-c1cccc(-c2cc(Cl)c(O)c([N+](=O)[O-])c2)c1 |  | 4.52 | 4.89 | 3.50 | Non-Toxic | 
COC(=O)c1c(O)cccc1OC/C=C/c1cccc(-c2cc(C(=O)O)no2)c1 [ISOXAZOLECARBOXYLIC ACID] | 5.15 |  |  |  |  | inhibition [14]: Active
O=C(O)c1noc(-c2ccccc2)c1-c1cccc(-c2cc(Cl)c(O)c(Cl)c2)c1 |  | 4.47 | 4.98 | 3.90 | Non-Toxic | Cmax [15]: Bld; t1/2 [16]: Bld; Cmax [17]: 3714 ng/mL; F [18]: < 4%; AUC [19]: 4968 ng·h/mL; AUC [20]: Bld; t1/2 [21]: 0.7 h
O=C(O)c1noc(-c2ccccc2)c1-c1cccc(-c2ccc(O)c(F)c2)c1 | 5.82 | 4.45 | 4.40 | < 4.00 | Non-Toxic | 
